Measurements as given in ChEMBL document CHEMBL1138845, “Design of non-nucleoside inhibitors of HIV-1 reverse transcriptase with improved drug resistance properties. 2” (J Med Chem, 2004).

Columns and labels:
[1] = test system: HeLa; assay: Inhibitory concentration against human immunodeficiency virus type 1 (with Y181C resistant mutation) was determined in HeLa-CD4 MAGI assay; assay type: functional, cell-based
Summary of the method: (§1)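 Tested against a panel of recombinant, isogenic HIV-1 viruses, wild type and NNRTI-resistant strains carrying engineered single or double RT mutations. The readout was IC50.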

[2] = test system: HeLa; assay: Inhibitory concentration against human immunodeficiency virus type 1 (with Y188C resistant mutation) was determined in HeLa-CD4 MAGI assay; assay type: functional, cell-based; summary of the method: as §1
[3] = test system: HeLa; assay: Inhibitory concentration against human immunodeficiency virus type 1 (with K103N resistant mutation) was determined in HeLa-CD4 MAGI assay; assay type: functional, cell-based; summary of the method: as §1
[4] = test system: HeLa; assay: Inhibitory concentration against human immunodeficiency virus type 1 (with K103N/G190A resistant mutation) was determined in HeLa-CD4 MAGI assay; assay type: functional, cell-based; summary of the method: as §1
[5] = test system: HeLa; assay: Inhibitory concentration against human immunodeficiency virus type 1 (with G190A resistant mutation) was determined in HeLa-CD4 MAGI assay; assay type: functional, cell-based; summary of the method: as §1
[6] = test system: MT4; assay: Inhibitory concentration against nevirapine resistant strain (with Y181C mutation in HIV-1 RT gene) of human immunodeficiency virus type 1 was determined by MT-4 assay; assay type: functional, cell-based
[7] = test system: MT4; assay: Inhibitory concentration against wild type human immunodeficiency virus type 1 was determined by MT-4 assay; assay type: functional, cell-based
[8] = test system: HeLa; assay: Inhibitory concentration against human immunodeficiency virus type 1 (with V108I/Y181C resistant mutation) was determined in HeLa-CD4 MAGI assay; assay type: functional, cell-based; summary of the method: as §1
[9] = test system: MT4; assay: Ratio of cytotoxic concentration to that of inhibitory concentration as selectivity index was determined by MT-4 assay; assay type: functional, Homo sapiens
Summary of the method: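 Index is the IC50 in uninfected MT4 cells divided by the antiviral IC50 in MT4 cells infected with wild-type HIV-1 or the nevirapine-resistant strain carrying RT mutation Y181C.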

[10] = test system: HeLa; assay: Inhibitory concentration against human immunodeficiency virus type 1 (with K103N/Y181C resistant mutation) was determined in HeLa-CD4 MAGI assay; assay type: functional, cell-based; summary of the method: as §1
[11] = test system: HeLa; assay: Inhibitory concentration against human immunodeficiency virus type 1 (with V108I resistant mutation) was determined in HeLa-CD4 MAGI assay; assay type: functional, cell-based; summary of the method: as §1
[12] = test system: Human immunodeficiency virus 1; assay: Inhibitory concentration against wild type human immunodeficiency virus type 1 was determined by recombinant virus assay; assay type: functional, organism-based
Summary of the method: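 Isogenic recombinant HIV-1 carrying wild-type RT, tested in parallel with a panel of NNRTI-resistant RT mutants built on the same background; activity reported as IC50.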

[13] = test system: HeLa; assay: Inhibitory concentration against human immunodeficiency virus type 1 (with K103N/V108I resistant mutation) was determined in HeLa-CD4 MAGI assay; assay type: functional, cell-based; summary of the method: as §1
[14] = test system: HeLa; assay: Inhibitory concentration against human immunodeficiency virus type 1 (with V106A/Y181C resistant mutation) was determined in HeLa-CD4 MAGI assay; assay type: functional, cell-based; summary of the method: as §1
[15] = test system: HeLa; assay: Inhibitory concentration against human immunodeficiency virus type 1 (with V106A resistant mutation) was determined in HeLa-CD4 MAGI assay; assay type: functional, cell-based; summary of the method: as §1

Compound | IC50 [1] [nM] | IC50 [2] [nM] | IC50 [3] [nM] | IC50 [4] [nM] | IC50 [5] [nM] | IC50 [6] [nM] | IC50 [7] [nM] | IC50 [8] [nM] | Ratio [9] | IC50 [10] [nM] | IC50 [11] [nM] | IC50 [12] [nM] | IC50 [13] [nM] | IC50 [14] [nM] | IC50 [15] [nM]
CC(C)c1c(O)nc2ccc(Cl)cc2c1OC#CC1CC1 | 39 | 18 | 320 | 52 | 3 | 31 | 24 | 120 | >8000 | 620 | 36 | 16 | 1200 | 120 | 57
CC(C)Nc1cccnc1N1CCN(C(=O)c2cc3cc(NS(C)(=O)=O)ccc3[nH]2)CC1 [DELAVIRDINE] |  | 124 | 2650 | 8000 | 35 |  |  | 10000 |  | 1250 | 97 | 159 | 3400 | 10000 | 870
Cc1ccnc2c1NC(=O)c1cccnc1N2C1CC1 [NEVIRAPINE] | > 10000 |  |  |  | > 10000 |  |  | > 10000 |  | > 50000 |  | 89 |  | > 10000 | ~10000
CCCc1c(O)nc2ccc(F)cc2c1OC#CC1CC1 | 1 | 290 | > 2000 | 490 | 21 | 81 | 72 | 370 | >8000 | 1400 | 160 | 66 | > 2000 | 380 | 440
CCCc1c(O)nc2ccc(OC(F)(F)F)cc2c1OC1CCCC1 | 990 | 360 | > 2000 | > 2000 | 47 | 2500 | 380 | > 2000 | >40000 | > 2000 | 300 | 270 | > 2000 | > 2000 | > 2000
CCCc1c(O)nc2ccc(F)cc2c1OC1CCCC1 | 1800 | 42 | > 2000 | > 2000 | 370 | 1300 | 150 | > 2000 | >40000 | > 2000 | 350 | 150 | > 2000 | > 2000 | > 2000
CCc1c(O)nc2ccc(F)cc2c1OCC1CCC1 | 390 | 130 | 270 | 1100 | 110 | 230 | 39 | 870 | >8000 | > 2000 | 250 | 89 | > 2000 | > 2000 | 1700
CCc1c(O)nc2ccc(Cl)cc2c1OC1CCCC1 | 6 | 54 | > 2000 | 640 | 12 | 1020 | 78 | 780 | >40000 | > 2000 | 260 | 72 | > 2000 | ~1000 | > 2000
CCCc1c(OC2CCCCC2)c2cc(Cl)ccc2[nH]c1=O | 470 | 12 | > 2000 | 1000 | 54 | 760 | 58 | 900 | >5000 | > 2000 | 180 | 32 | ~2000 | 1100 | 980
CCCc1c(O)nc2ccc(Cl)cc2c1OC1CCC1 | 1700 | 290 | > 2000 | > 2000 | 220 | 2500 | 470 | > 2000 | >8000 | > 2000 | 690 | 300 | > 2000 | > 2000 | > 2000
